Experiments:
[1] = system: Staphylococcus aureus; assay: Antimicrobial activity against Staphylococcus aureus MTCC 96 assessed as growth inhibition after 24 hrs by agar well diffusion method; format: functional; settings: MTCC 96, 24 h
[2] = system: Bacillus subtilis; assay: Antimicrobial activity against Bacillus subtilis MTCC 121 assessed as growth inhibition after 24 hrs by agar well diffusion method; format: functional; settings: MTCC 121, 24 h
[3] = system: Staphylococcus aureus; assay: Antimicrobial activity against Staphylococcus aureus MLS16 MTCC 2940 assessed as growth inhibition after 24 hrs by agar well diffusion method; format: functional; settings: MLS16 MTCC 2940, 24 h
[4] = system: Micrococcus luteus; assay: Antimicrobial activity against Micrococcus luteus MTCC 2470 assessed as growth inhibition after 24 hrs by agar well diffusion method; format: functional; settings: MTCC 2470, 24 h
[5] = system: Raoultella planticola; assay: Antimicrobial activity against Klebsiella planticola MTCC 530 assessed as growth inhibition after 24 hrs by agar well diffusion method; format: functional; settings: MTCC 530, 24 h
[6] = system: Escherichia coli; assay: Antimicrobial activity against Escherichia coli MTCC 739 assessed as growth inhibition after 24 hrs by agar well diffusion method; format: functional; settings: MTCC 739, 24 h
[7] = system: Pseudomonas aeruginosa; assay: Antimicrobial activity against Pseudomonas aeruginosa MTCC 2453 assessed as growth inhibition after 24 hrs by agar well diffusion method; format: functional; settings: MTCC 2453, 24 h
[8] = system: Candida albicans; assay: Antimicrobial activity against Candida albicans MTCC 3017 assessed as growth inhibition after 24 hrs by agar well diffusion method; format: functional; settings: MTCC 3017, 24 h
[9] = system: Candida albicans; assay: Antimicrobial activity against Candida albicans MTCC 183 assessed as growth inhibition after 24 hrs by agar well diffusion method; format: functional; settings: MTCC 183, 24 h
[10] = system: Candida albicans; assay: Antimicrobial activity against Candida albicans MTCC 227 assessed as growth inhibition after 24 hrs by agar well diffusion method; format: functional; settings: MTCC 227, 24 h
[11] = system: Candida albicans; assay: Antimicrobial activity against Candida albicans MTCC 854 assessed as growth inhibition after 24 hrs by agar well diffusion method; format: functional; settings: MTCC 854, 24 h
[12] = system: Candida albicans; assay: Antimicrobial activity against Candida albicans MTCC 1637 assessed as growth inhibition after 24 hrs by agar well diffusion method; format: functional; settings: MTCC 1637, 24 h
[13] = system: Candida albicans; assay: Antimicrobial activity against Candida albicans MTCC 3018 assessed as growth inhibition after 24 hrs by agar well diffusion method; format: functional; settings: MTCC 3018, 24 h
[14] = system: Candida albicans; assay: Antimicrobial activity against Candida albicans MTCC 3958 assessed as growth inhibition after 24 hrs by agar well diffusion method; format: functional; settings: MTCC 3958, 24 h
[15] = system: Candida albicans; assay: Antimicrobial activity against Candida albicans MTCC 4748 assessed as growth inhibition after 24 hrs by agar well diffusion method; format: functional; settings: MTCC 4748, 24 h
[16] = system: Candida albicans; assay: Antimicrobial activity against Candida albicans MTCC 7315 assessed as growth inhibition after 24 hrs by agar well diffusion method; format: functional; settings: MTCC 7315, 24 h
[17] = system: Candida parapsilosis; assay: Antimicrobial activity against Candida parapsilosis MTCC 1744 assessed as growth inhibition after 24 hrs by agar well diffusion method; format: functional; settings: Lodderomyces parapsilosis, MTCC 1744, 24 h
[18] = system: [Candida] aaseri; assay: Antimicrobial activity against Candida aaseri MTCC 1962 assessed as growth inhibition after 24 hrs by agar well diffusion method; format: functional; settings: Yamadazyma aaseri, MTCC 1962, 24 h
[19] = system: Nakaseomyces glabratus; assay: Antimicrobial activity against Candida glabrata MTCC 3019 assessed as growth inhibition after 24 hrs by agar well diffusion method; format: functional; settings: MTCC 3019, 24 h
[20] = system: Pichia kudriavzevii; assay: Antimicrobial activity against Candida krusei MTCC 3020 assessed as growth inhibition after 24 hrs by agar well diffusion method; format: functional; settings: MTCC 3020, 24 h
[21] = system: Pichia sporocuriosa; assay: Antimicrobial activity against Issatchenkia hanoiensis MTCC 4755 assessed as growth inhibition after 24 hrs by agar well diffusion method; format: functional; settings: MTCC 4755, 24 h
[22] = system: Staphylococcus aureus; assay: Bactericidal activity against Staphylococcus aureus MTCC 96 after 24 hrs by serial dilution method; format: functional; settings: MTCC 96, 24 h
[23] = system: Bacillus subtilis; assay: Bactericidal activity against Bacillus subtilis MTCC 121 after 24 hrs by serial dilution method; format: functional; settings: MTCC 121, 24 h
[24] = system: Staphylococcus aureus; assay: Bactericidal activity against Staphylococcus aureus MLS16 MTCC 2940 after 24 hrs by serial dilution method; format: functional; settings: MLS16 MTCC 2940, 24 h
[25] = system: Micrococcus luteus; assay: Bactericidal activity against Micrococcus luteus MTCC 2470 after 24 hrs by serial dilution method; format: functional; settings: MTCC 2470, 24 h
[26] = system: Raoultella planticola; assay: Bactericidal activity against Klebsiella planticola MTCC 530 after 24 hrs by serial dilution method; format: functional; settings: MTCC 530, 24 h
[27] = system: Escherichia coli; assay: Bactericidal activity against Escherichia coli MTCC 739 after 24 hrs by serial dilution method; format: functional; settings: MTCC 739, 24 h
[28] = system: Candida albicans; assay: Fungicidal activity against Candida albicans MTCC 3017 after 24 hrs by serial dilution method; format: functional; settings: MTCC 3017, 24 h
[29] = system: Candida albicans; assay: Fungicidal activity against Candida albicans MTCC 183 after 24 hrs by serial dilution method; format: functional; settings: MTCC 183, 24 h
[30] = system: Candida albicans; assay: Fungicidal activity against Candida albicans MTCC 227 after 24 hrs by serial dilution method; format: functional; settings: MTCC 227, 24 h
[31] = system: Candida albicans; assay: Fungicidal activity against Candida albicans MTCC 854 after 24 hrs by serial dilution method; format: functional; settings: MTCC 854, 24 h
[32] = system: Candida albicans; assay: Fungicidal activity against Candida albicans MTCC 1637 after 24 hrs by serial dilution method; format: functional; settings: MTCC 1637, 24 h
[33] = system: Candida albicans; assay: Fungicidal activity against Candida albicans MTCC 3018 after 24 hrs by serial dilution method; format: functional; settings: MTCC 3018, 24 h
[34] = system: Candida albicans; assay: Fungicidal activity against Candida albicans MTCC 3958 after 24 hrs by serial dilution method; format: functional; settings: MTCC 3958, 24 h
[35] = system: Candida albicans; assay: Fungicidal activity against Candida albicans MTCC 4748 after 24 hrs by serial dilution method; format: functional; settings: MTCC 4748, 24 h
[36] = system: Candida albicans; assay: Fungicidal activity against Candida albicans MTCC 7315 after 24 hrs by serial dilution method; format: functional; settings: MTCC 7315, 24 h
[37] = system: Candida parapsilosis; assay: Fungicidal activity against Candida parapsilosis MTCC 1744 after 24 hrs by serial dilution method; format: functional; settings: Lodderomyces parapsilosis, MTCC 1744, 24 h
[38] = system: [Candida] aaseri; assay: Fungicidal activity against Candida aaseri MTCC 1962 after 24 hrs by serial dilution method; format: functional; settings: Yamadazyma aaseri, MTCC 1962, 24 h
[39] = system: Nakaseomyces glabratus; assay: Fungicidal activity against Candida glabrata MTCC 3019 after 24 hrs by serial dilution method; format: functional; settings: MTCC 3019, 24 h
[40] = system: Pichia kudriavzevii; assay: Fungicidal activity against Candida krusei MTCC 3020 after 24 hrs by serial dilution method; format: functional; settings: MTCC 3020, 24 h
[41] = system: Pichia sporocuriosa; assay: Fungicidal activity against Issatchenkia hanoiensis MTCC 4755 after 24 hrs by serial dilution method; format: functional; settings: MTCC 4755, 24 h
[42] = system: Staphylococcus aureus; assay: Antibiofilm activity against Staphylococcus aureus MTCC 96 after 24 hrs by crystal violet staining based assay; format: functional, organism-based; settings: MTCC 96, 24 h
Outline: (§1)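 Biofilm inhibition tested for amine esters and esterquats. IC50 values (µg/mL) are the mean of three determinations, with ciprofloxacin as reference.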

[43] = system: Bacillus subtilis; assay: Antibiofilm activity against Bacillus subtilis MTCC 121 after 24 hrs by crystal violet staining based assay; format: functional, organism-based; settings: MTCC 121, 24 h; outline: as §1
[44] = system: Staphylococcus aureus; assay: Antibiofilm activity against Staphylococcus aureus MLS16 MTCC 2940 after 24 hrs by crystal violet staining based assay; format: functional, organism-based; settings: MLS16 MTCC 2940, 24 h; outline: as §1
[45] = system: Micrococcus luteus; assay: Antibiofilm activity against Micrococcus luteus MTCC 2470 after 24 hrs by crystal violet staining based assay; format: functional, organism-based; settings: MTCC 2470, 24 h; outline: as §1

`CCCCCC[N+](C)(C)CCCCCCCCCCC(=O)OC.[Cl-]` was tested, and the MIC [1] was 3.9 µg/mL, the MIC [2] was 7.8 µg/mL and the MIC [3] was 7.8 µg/mL. The MIC [4] was 3.9 µg/mL, the MIC [5] was 15.6 µg/mL and the MIC [6] was 31.2 µg/mL. For the same compound, the MIC [7] was greater than 125 µg/mL, the MIC [8] was 15.6 µg/mL and the MIC [9] was 15.6 µg/mL. It also gave an MIC [10] of 31.2 µg/mL, an MIC [11] of 15.6 µg/mL and an MIC [12] of 31.2 µg/mL. It also gave an MIC [13] of 15.6 µg/mL, an MIC [14] of 31.2 µg/mL and an MIC [15] of 15.6 µg/mL. The MIC [16] was 15.6 µg/mL, the MIC [17] was 15.6 µg/mL and the MIC [18] was 31.2 µg/mL. It also gave an MIC [19] of 15.6 µg/mL, an MIC [20] of 15.6 µg/mL and an MIC [21] of 15.6 µg/mL. It also gave an MBC [22] of 7.8 µg/mL, an MBC [23] of 7.8 µg/mL and an MBC [24] of 15.6 µg/mL. It also gave an MBC [25] of 7.8 µg/mL, an MBC [26] of 31.2 µg/mL and an MBC [27] of 62.5 µg/mL. For the same compound, the MFC [28] was 31.2 µg/mL, the MFC [29] was 31.2 µg/mL and the MFC [30] was 62.5 µg/mL. It also gave an MFC [31] of 31.2 µg/mL, an MFC [32] of 62.5 µg/mL and an MFC [33] of 31.2 µg/mL. It also gave an MFC [34] of 31.2 µg/mL, an MFC [35] of 15.6 µg/mL and an MFC [36] of 15.6 µg/mL. The MFC [37] was 31.2 µg/mL, the MFC [38] was 62.5 µg/mL and the MFC [39] was 31.2 µg/mL. The MFC [40] was 31.2 µg/mL, the MFC [41] was 31.2 µg/mL and the IC50 [42] was 2.5 µg/mL. For the same compound, the IC50 [43] was 4.8 µg/mL, the IC50 [44] was 3.2 µg/mL and the IC50 [45] was 2.1 µg/mL.
Compound `CCCCCCCC[N+](C)(CCCCCCCC)CCCCCCCCCCC(=O)OC.[Cl-]` has an MIC [1] of 3.9 µg/mL, an MIC [2] of 7.8 µg/mL and an MIC [3] of 7.8 µg/mL. For the same compound, the MIC [4] was 3.9 µg/mL, the MIC [5] was 31.2 µg/mL and the MIC [6] was greater than 125 µg/mL. The MIC [7] was greater than 125 µg/mL, the MIC [8] was 15.6 µg/mL and the MIC [9] was 31.2 µg/mL. The MIC [10] was 15.6 µg/mL, the MIC [11] was 15.6 µg/mL and the MIC [12] was 31.2 µg/mL. It also gave an MIC [13] of 31.2 µg/mL, an MIC [14] of 31.2 µg/mL and an MIC [15] of 15.6 µg/mL. The MIC [16] was 15.6 µg/mL, the MIC [17] was 62.5 µg/mL and the MIC [18] was 15.6 µg/mL. The MIC [19] was 31.2 µg/mL, the MIC [20] was 31.2 µg/mL and the MIC [21] was 31.2 µg/mL. For the same compound, the MBC [22] was 15.6 µg/mL, the MBC [23] was 15.6 µg/mL and the MBC [24] was 15.6 µg/mL. It also gave an MBC [25] of 7.8 µg/mL, an MBC [26] greater than 125 µg/mL and an MBC [27] greater than 125 µg/mL. The MFC [28] was 31.2 µg/mL, the MFC [29] was 31.2 µg/mL and the MFC [30] was 31.2 µg/mL. It also gave an MFC [31] of 31.2 µg/mL, an MFC [32] of 62.5 µg/mL and an MFC [33] of 31.2 µg/mL. It also gave an MFC [34] of 31.2 µg/mL, an MFC [35] of 31.2 µg/mL and an MFC [36] of 15.6 µg/mL. For the same compound, the MFC [37] was 31.2 µg/mL, the MFC [38] was 31.2 µg/mL and the MFC [39] was 31.2 µg/mL. The MFC [40] was 31.2 µg/mL, the MFC [41] was 31.2 µg/mL and the IC50 [42] was 3.2 µg/mL. It also gave an IC50 [43] of 4.6 µg/mL, an IC50 [44] of 4.8 µg/mL and an IC50 [45] of 2 µg/mL.

From ChEMBL document CHEMBL3784971, “Synthesis, characterization, antimicrobial and biofilm inhibitory studies of new esterquats” (Bioorg Med Chem Lett, 2016)
